# Source: PubChem
# Shown are actives, neighbours in structure and some others; about 5.5% of the full set was active somewhere.
# HSV augment – enhancers of HSV replication in host cells, fold increase, host cell viability; maximum fold increase; 220,000 tested, 0.005% active; HSV replication augmentation in cells; in the data active = maximum fold increase above about 1.5; tested in PC3 cells
# Cl transport mod – KCC2 cotransporter modulators, thallium flux, primary screen, cell-based, HEK293 KCC2, FluoZin-2 fluorescence, MLSMR; AID 1456, 2008; KCC2 cells, thallium flux FluoZin-2 fluorescence; 190,000 tested, 2.2% active; B-score of Tl+ flux slope (higher = more flux/activation; lower = inhibition) at 10 µM;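 active = thallium flux slope and its plate-corrected score both differing from the plate sample mean at a set confidence after two filtering rounds, in either direction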;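 note: slope of fluorescence scaled to starting intensity during 10 to 20 s after thallium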
# Target sequence (Q9H2X9 whole entry, looked up): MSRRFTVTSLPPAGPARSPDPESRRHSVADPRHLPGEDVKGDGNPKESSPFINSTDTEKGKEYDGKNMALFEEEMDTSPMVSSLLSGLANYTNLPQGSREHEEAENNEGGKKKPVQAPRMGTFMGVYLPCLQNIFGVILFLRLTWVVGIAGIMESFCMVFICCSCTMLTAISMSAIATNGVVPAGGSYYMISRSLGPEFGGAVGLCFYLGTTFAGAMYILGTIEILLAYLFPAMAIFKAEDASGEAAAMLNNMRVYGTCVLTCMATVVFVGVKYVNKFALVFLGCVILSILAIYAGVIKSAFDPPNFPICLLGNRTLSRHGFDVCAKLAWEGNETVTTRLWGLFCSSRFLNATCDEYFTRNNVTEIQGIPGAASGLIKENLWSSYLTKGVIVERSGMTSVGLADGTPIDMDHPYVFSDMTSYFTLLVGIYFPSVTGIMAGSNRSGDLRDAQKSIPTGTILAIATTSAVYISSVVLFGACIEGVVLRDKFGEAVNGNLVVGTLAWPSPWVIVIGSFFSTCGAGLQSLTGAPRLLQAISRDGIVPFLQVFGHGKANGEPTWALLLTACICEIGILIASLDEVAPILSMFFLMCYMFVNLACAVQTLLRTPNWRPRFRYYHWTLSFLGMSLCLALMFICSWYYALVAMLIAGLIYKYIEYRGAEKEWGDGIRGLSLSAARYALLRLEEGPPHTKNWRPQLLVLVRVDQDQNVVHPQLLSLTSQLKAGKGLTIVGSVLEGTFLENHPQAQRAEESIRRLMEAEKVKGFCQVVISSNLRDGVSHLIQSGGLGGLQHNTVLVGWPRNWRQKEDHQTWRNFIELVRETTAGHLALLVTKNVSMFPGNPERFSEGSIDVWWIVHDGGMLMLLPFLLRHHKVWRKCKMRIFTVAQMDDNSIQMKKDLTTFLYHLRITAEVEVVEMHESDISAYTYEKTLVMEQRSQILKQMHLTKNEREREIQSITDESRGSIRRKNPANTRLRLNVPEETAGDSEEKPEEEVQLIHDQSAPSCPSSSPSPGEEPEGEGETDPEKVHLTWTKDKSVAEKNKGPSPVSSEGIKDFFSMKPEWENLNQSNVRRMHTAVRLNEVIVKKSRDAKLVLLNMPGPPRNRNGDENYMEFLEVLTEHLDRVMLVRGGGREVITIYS
# STAT1 activator – STAT1 signaling activators, primary screen, cell-based, HTS, luciferase reporter | NIH 3T3 STAT1-luciferase reporter, IFN-gamma, luminescence; 100% = IFN-gamma alone, no compound | activation (% of control), % at 5.5 µM | 200,000 tested, 2.6% active | AID 932, 2007;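 active = activation above the screen-wide mean activation plus 3 SD, cut at about 130% in these data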;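 note: raw ratio to IFN-gamma control signal so 100% means no change and 0% no light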
# STAT3 blocker – IL-6 driven STAT3 reporter inhibitors, primary screen, U3A cells, luciferase, luminescence, MLSCN library; AID 862, 2007; 190,000 tested, 0.89% active; inhibition, % at 5.5 µM; IL-6 STAT3-luciferase reporter; host cell line lacks STAT1;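 active = inhibition above the mean inhibition across all screened compounds plus 3 SD, cut at about 44% in these data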;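 note: 0% = DMSO only wells and 100% = 100 µM nifuroxazide control wells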
# STAT1 blocker – STAT1 signaling inhibitors, primary screen, cell-based, HTS, luciferase reporter. NIH 3T3 STAT1-luciferase reporter, IFN-gamma, luminescence. inhibition, % at 5.5 µM. 200,000 tested, 0.35% active;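 active = inhibition above a set limit, the mean inhibition across all tested compounds plus 3 SD, cut at about 34% in these data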;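 note: 0% = IFN-gamma with DMSO and 100% = IFN-gamma with 300 µM nifuroxazide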
# STAT3 act – IL-6 driven STAT3 reporter potentiators, primary screen, U3A cells, luciferase, luminescence, MLSCN library. 190,000 tested, 0.91% active. activation (% of control), % at 5.6 µM. IL-6 STAT3-luciferase reporter; 100% = signal with IL-6 EC80 alone;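 active = activation above the screen-wide mean of compound activation plus 3 SD, cut at about 130% in these data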;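 note: 0% = background luminescence of wells with medium and substrate only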
#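 Test system: STAT3-luciferase reporter U3A cells; Detection: reporter luminescence signal; Times: 1 h compound pre-exposure, 6 h IL-6 stimulation, 37 °C; Benchmarks: IL-6-only high control; Also added: IL-6 stimulus at 33 ng/mL final.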
# * marks the source's active call; other numbers are inactive results; i = inactive; . = no result given.
SMILES,HSV augment,Cl transport mod,STAT1 activator,STAT3 blocker,STAT1 blocker,STAT3 act
O=C(COC(=O)c1cccs1)c1ccccc1,i,-0.22,131*,0,-34,105
CCC1=NN(C(=O)c2ccc(Br)cc2)C(O)(c2ccccc2)C1 (stereo unspecified),i,1.5,104,11,-5,93
O=C(NC1CCCCC1)N1CCc2ccccc21,i,-0.9,129*,5,-32,99
S=C(Nc1ccc2nsnc2c1)N1CCCCC1,i,0.4,132*,2,-36,97
Cc1cc(C)nc(NS(=O)(=O)c2ccc(NC(=O)C3(c4ccccc4)CCCC3)cc2)n1,i,0.52,104,-7,-4,102
Cc1ccc(NC(=O)C2CC(=O)n3ncnc3N2)cc1C (stereo unspecified),i,1.5,95,13,7,93
CCCOc1ccc(CN(CCO)CCO)cc1[N+](=O)[O-],i,0.45,112,-38,-13,133*
O=C(Nc1ccc(F)cc1)N1CCN(c2nc3ccccc3s2)CC1,i,-0.12,93,46*,7,63
O=[N+]([O-])c1ccc(N2CCSCC2)cc1,i,-0.11,101,2,-3,100
O=C(NCCc1ccccc1)C1CCN(S(=O)(=O)c2ccc(-c3nn[nH]n3)cc2)CC1,i,0.57,93,2,7,100
COc1ccccc1C(=O)NNC(=O)c1cccc(F)c1,i,0.68,146*,10,-51,94
C/C(=N\NC(=O)c1nn(C)cc1Br)c1cccc(NC(=O)c2ccncc2)c1,i,0.12,141*,0,-47,100
Cn1c(-c2ccc(Br)o2)nc2cc(Br)ccc21,i,-0.14,138*,-4,-42,109
CC(=O)Nc1ccc(/C=C/c2ccc3c([N+](=O)[O-])cccc3n2)cc1,i,1.7,136*,7,-42,96
O=C(Nc1nccs1)c1ccc(S(=O)(=O)NCc2cccs2)cc1,i,-0.92,93,31,8,80
CCCC(=O)Nc1ccc(C#Cc2ccccc2)cc1,i,-0.21,140*,-43,-44,146*
CCCc1cc(C(=O)Nc2ccc(C)cc2)no1,i,0.093,135*,16,-39,91
CCOC(=O)c1c(C)n(-c2ccc(OC)cc2)c2c(C/C(C)=N/O)c(Br)c(OC)c(O)c12,i,0.011,96,-4,4,104
CN(C(=S)NC1=CCS(=O)(=O)C1)C1CCCCC1,i,0.17,103,4,-4,101
N/C(=N\OC(=O)c1ccccc1)c1ccccn1,i,-1.1,33,72*,71*,41
O=c1oc2ccccc2cc1-c1cn2ccccc2n1,i,-0.066,23,96*,81*,20
Cn1cc(C(=O)NC2C3CC4CC(C3)CC2C4)cn1 (stereo unspecified),i,0.12,102,-6,-2,104
Cc1ccc(-n2nc3c(n2)/C(=N/O)CC/C3=N\O)cc1,i,-0.012,130*,10,-33,91
CC(=O)/C=C1/SC(CC(=O)O)C(=O)N1c1ccccc1 (stereo unspecified),i,-2,100,0,0,103
C[C@H](NC(N)=O)C(=O)Nc1ccc(OCc2ccccc2)cc1,i,-0.054,132*,-7,-35,108
SMILES,HSV augment,Cl transport mod,STAT1 activator,STAT3 blocker,STAT1 blocker,STAT3 act
CCCCNC(=O)N(C)c1nc2ccccc2s1,i,-0.67,133*,-12,-38,114
O=C1C(=O)N(CCc2c[nH]c3ccccc23)C(c2cccnc2)/C1=C(/O)c1ccccc1 (stereo unspecified),i,.,96,-3,4,104
O=C(C1CCC1)N1CCC(O)(c2cccc(F)c2)CC1,i,0.25,108,12,-11,97
N/C(=N\OC(=O)CCc1ccccc1)c1ccccc1Cl,i,1.4,141*,10,-44,99
O=C(Cc1ccccc1)Nc1ccc(NC(=O)c2ccco2)nc1,i,.,136*,3,-40,98
Cc1ccc(Oc2c(C=O)c3ccccc3n2C)cc1,i,.,96,-56,4,145*
CCCNC(=O)N1CCN(c2nc(C(C)C)c3c(c2C#N)CC(C)(C)OC3)CC1,i,.,102,-22,-2,122
COC(=O)c1ccc(COc2cccc(C)c2C)cc1,i,2.3,103,13,-6,93
O=C(NC(=S)Nc1cccc(C(F)(F)F)c1)c1csnn1,i,59*,102,16,-4,90
CCCCCc1c(O)nc(SCC(=O)O)[nH]c1=O,.,0.0023,97,-2,3,105
COc1ccc(CNc2nc3ccccc3n2Cc2ccccc2)cc1OC,i,.,88,24,13,88
CCOC(=O)c1sc(NC(=O)c2ccccc2OC)nc1C,i,0.22,146*,39,-51,74
CCc1cc(C(=O)NNC(=S)Nc2cccc(C)c2)cs1,i,9.3*,114,6,-12,97
CN(C)/C=N/c1nc2ccc3c(c2s1)CCCC3,i,.,139*,0,-43,107
O=[N+]([O-])c1ccc2c(c1)C(N1CCOCC1)/C(=C/COc1ccc(Cl)cc1Cl)O2 (stereo unspecified),i,.,98,8,5,101
Cc1cccc(-n2ncc3c(NCc4ccco4)ncnc32)c1,.,-0.21,130*,-7,-31,112
CC(NC(=O)c1ccc(C23CC4CC(CC(C4)C2)C3)cc1)C(=O)O (stereo unspecified),i,-0.74,118,3,-21,99
O=C(Nc1ccccc1)Nc1ccc(Br)cc1F,i,1.7,130*,12,-33,89
O=C(Nc1c2c(nc3c1CCC3)CCCC2)c1ccccn1,i,-1.1,90,13,11,92
CC(C)C1(C(C)C)OC(=O)c2ccccc21,i,-0.14,93,14,8,91
O=[N+]([O-])c1cc(/C=N/N2CCCCC2)ccc1Cl,i,-0.032,132*,11,-35,94
COC(=O)c1sccc1NC(=O)c1cccc(OC)c1,i,.,99,-40,1,135*
O=C(NC(=S)Nc1ccccc1Cl)c1csnn1,i,17*,110,1,-12,104
CCC(=O)c1ccc(OCc2ccccc2)c(OC)c1,i,-2.9,129*,-10,-33,108
Cc1cccc2nc(CSCc3ccco3)cn12,i,0.1,135*,10,-38,96
COc1ccc(CC(NC(C)=O)C(=O)NC2CCN(c3ncccc3[N+](=O)[O-])CC2)cc1 (stereo unspecified),i,-0.071,104,2,-5,100
